Test results taken from ChEMBL document CHEMBL1255429, “Efflux pumps are involved in the defense of Gram-negative bacteria against the natural products isobavachalcone and diospyrone” (2010).

What was measured:
Type in all cases: functional
Klebsiella pneumoniae [1] = test: Antimicrobial activity against Klebsiella pneumoniae KP55 after 18 hrs by rapid INT colorimetric assay in presence of efflux pump inhibitor phenylalanine arginine; settings: KP55, 18 h
Klebsiella aerogenes [2] = test: Antimicrobial activity against Enterobacter aerogenes EA294 after 18 hrs by rapid INT colorimetric assay in presence of efflux pump inhibitor phenylalanine arginine; settings: EA294, 18 h
Escherichia coli [3] = test: Antimicrobial activity against Escherichia coli ATCC 10536 after 18 hrs by rapid INT colorimetric assay; settings: ATCC 10536, 18 h
Summary of the method: (§1)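 Strains precultured overnight on Mueller-Hinton agar. Sample dissolved in DMSO-MHB, twofold serial dilutions in MHB, inoculum 1.5 × 10^6 CFU/ml; final DMSO below 2.5%. Incubated 37°C 18 h, then 0.2 mg/ml INT added, 30 min at 37°C. MIC = lowest concentration preventing yellow-to-pink change (complete growth inhibition). DMSO-only wells as negative control.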

Klebsiella pneumoniae [4] = test: Antimicrobial activity against Klebsiella pneumoniae KP63 after 18 hrs by rapid INT colorimetric assay; settings: KP63, 18 h; summary of the method: as §1
Escherichia coli [5] = test: Antimicrobial activity against Escherichia coli AG100 after 18 hrs by rapid INT colorimetric assay; settings: AG100, 18 h
Summary of the method: (§2)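 Strains precultured overnight on Mueller-Hinton agar. Samples dissolved in DMSO-MHB, serially diluted twofold in MHB, inoculum 1.5 × 10^6 CFU/ml in MHB added; 37°C, 18 h; final DMSO <2.5%. 0.2 mg/ml INT then added, 30 min at 37°C. MIC = lowest concentration preventing yellow-to-pink reduction, i.e. complete growth inhibition.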

Klebsiella aerogenes [6] = test: Antimicrobial activity against Enterobacter aerogenes EA27 after 18 hrs by rapid INT colorimetric assay in presence of efflux pump inhibitor phenylalanine arginine; settings: EA27, 18 h
Klebsiella aerogenes [7] = test: Antimicrobial activity against Enterobacter aerogenes EA5 after 18 hrs by rapid INT colorimetric assay; settings: EA5, 18 h; summary of the method: as §1
Klebsiella aerogenes [8] = test: Antimicrobial activity against Enterobacter aerogenes EA-CM64 after 18 hrs by rapid INT colorimetric assay in presence of efflux pump inhibitor phenylalanine arginine; settings: EA-CM64, 18 h
Klebsiella aerogenes [9] = test: Antimicrobial activity against Enterobacter aerogenes ATCC 13048 after 18 hrs by rapid INT colorimetric assay in presence of efflux pump inhibitor phenylalanine arginine; settings: ATCC 13048, 18 h
Pseudomonas aeruginosa [10] = test: Antimicrobial activity against Pseudomonas aeruginosa PAO1 after 18 hrs by rapid INT colorimetric assay; settings: PAO1, 18 h; summary of the method: as §2
Escherichia coli [11] = test: Antimicrobial activity against Escherichia coli AG100 after 18 hrs by rapid INT colorimetric assay in presence of efflux pump inhibitor phenylalanine arginine; settings: AG100, 18 h
Klebsiella aerogenes [12] = test: Antimicrobial activity against Enterobacter aerogenes EA289 after 18 hrs by rapid INT colorimetric assay; settings: EA289, 18 h; summary of the method: as §1
Klebsiella aerogenes [13] = test: Antimicrobial activity against Enterobacter aerogenes EA298 after 18 hrs by rapid INT colorimetric assay in presence of efflux pump inhibitor phenylalanine arginine; settings: EA298, 18 h
Klebsiella aerogenes [14] = test: Antimicrobial activity against Enterobacter aerogenes EA294 after 18 hrs by rapid INT colorimetric assay; settings: EA294, 18 h; summary of the method: as §2
Escherichia coli [15] = test: Antimicrobial activity against Escherichia coli AG100A after 18 hrs by rapid INT colorimetric assay; summary of the method: as §2
Klebsiella aerogenes [16] = test: Antimicrobial activity against Enterobacter aerogenes EA289 after 18 hrs by rapid INT colorimetric assay in presence of efflux pump inhibitor phenylalanine arginine; settings: EA289, 18 h
Escherichia coli [17] = test: Antimicrobial activity against Escherichia coli AG100A after 18 hrs by rapid INT colorimetric assay in presence of efflux pump inhibitor phenylalanine arginine
Klebsiella aerogenes [18] = test: Antimicrobial activity against Enterobacter aerogenes EA5 after 18 hrs by rapid INT colorimetric assay in presence of efflux pump inhibitor phenylalanine arginine; settings: EA5, 18 h
Pseudomonas aeruginosa [19] = test: Antimicrobial activity against Pseudomonas aeruginosa PA124 after 18 hrs by rapid INT colorimetric assay in presence of efflux pump inhibitor phenylalanine arginine; settings: PA124, 18 h
Enterobacter cloacae [20] = test: Antimicrobial activity against Enterobacter cloacae Ec1194 after 18 hrs by rapid INT colorimetric assay; settings: Ec1194, 18 h; summary of the method: as §1
Klebsiella aerogenes [21] = test: Antimicrobial activity against Enterobacter aerogenes EA3 after 18 hrs by rapid INT colorimetric assay; settings: EA3, 18 h; summary of the method: as §1
Klebsiella pneumoniae [22] = test: Antimicrobial activity against Klebsiella pneumoniae KP63 after 18 hrs by rapid INT colorimetric assay in presence of efflux pump inhibitor phenylalanine arginine; settings: KP63, 18 h
Klebsiella pneumoniae [23] = test: Antimicrobial activity against Klebsiella pneumoniae KP55 after 18 hrs by rapid INT colorimetric assay; settings: KP55, 18 h; summary of the method: as §1
Klebsiella aerogenes [24] = test: Antimicrobial activity against Enterobacter aerogenes EA-CM64 after 18 hrs by rapid INT colorimetric assay; settings: EA-CM64, 18 h; summary of the method: as §2
Klebsiella aerogenes [25] = test: Antimicrobial activity against Enterobacter aerogenes EA27 after 18 hrs by rapid INT colorimetric assay; settings: EA27, 18 h; summary of the method: as §1
Pseudomonas aeruginosa [26] = test: Antimicrobial activity against Pseudomonas aeruginosa PAO1 after 18 hrs by rapid INT colorimetric assay in presence of efflux pump inhibitor phenylalanine arginine; settings: PAO1, 18 h
Escherichia coli [27] = test: Antimicrobial activity against tetracycline-resistant Escherichia coli AG100A after 18 hrs by rapid INT colorimetric assay in presence of efflux pump inhibitor phenylalanine arginine
Summary of the method: (§3)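 Broth microdilution MIC in Mueller-Hinton broth with PAßN at a final 20 μg/ml throughout. Twofold dilutions of sample from DMSO-MHB stock; inoculum 1.5 × 10^6 CFU/ml; 18 h at 37°C, final DMSO <2.5%. Growth read by INT (0.2 mg/ml, 30 min, 37°C). MIC taken as lowest concentration with no pink colour.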

Klebsiella aerogenes [28] = test: Antimicrobial activity against Enterobacter aerogenes EA298 after 18 hrs by rapid INT colorimetric assay; settings: EA298, 18 h; summary of the method: as §2
Escherichia coli [29] = test: Antimicrobial activity against tetracycline-resistant Escherichia coli AG100A after 18 hrs by rapid INT colorimetric assay; summary of the method: as §2
Klebsiella aerogenes [30] = test: Antimicrobial activity against Enterobacter aerogenes EA3 after 18 hrs by rapid INT colorimetric assay in presence of efflux pump inhibitor phenylalanine arginine; settings: EA3, 18 h
Escherichia coli [31] = test: Antimicrobial activity against Escherichia coli ATCC 8739 after 18 hrs by rapid INT colorimetric assay in presence of efflux pump inhibitor phenylalanine arginine; settings: ATCC 8739, 18 h; summary of the method: as §3
Escherichia coli [32] = test: Antimicrobial activity against Escherichia coli ATCC 10536 after 18 hrs by rapid INT colorimetric assay in presence of efflux pump inhibitor phenylalanine arginine beta-naphthylamide; settings: ATCC 10536, 18 h; summary of the method: as §3
Klebsiella pneumoniae [33] = test: Antimicrobial activity against Klebsiella pneumoniae ATCC 11296 after 18 hrs by rapid INT colorimetric assay; settings: ATCC 11296, 18 h; summary of the method: as §2
Escherichia coli [34] = test: Antimicrobial activity against tetracycline-resistant Escherichia coli AG102 after 18 hrs by rapid INT colorimetric assay in presence of efflux pump inhibitor phenylalanine arginine; settings: AG102, 18 h; summary of the method: as §3
Klebsiella aerogenes [35] = test: Antimicrobial activity against Enterobacter aerogenes ATCC 13048 after 18 hrs by rapid INT colorimetric assay; settings: ATCC 13048, 18 h; summary of the method: as §1
Enterobacter cloacae [36] = test: Antimicrobial activity against Enterobacter cloacae Ec1194 after 18 hrs by rapid INT colorimetric assay in presence of efflux pump inhibitor phenylalanine arginine; settings: Ec1194, 18 h; summary of the method: as §3
Klebsiella pneumoniae [37] = test: Antimicrobial activity against Klebsiella pneumoniae ATCC 11296 after 18 hrs by rapid INT colorimetric assay in presence of efflux pump inhibitor phenylalanine arginine; settings: ATCC 11296, 18 h
Pseudomonas aeruginosa [38] = test: Antimicrobial activity against Pseudomonas aeruginosa PA124 after 18 hrs by rapid INT colorimetric assay; settings: PA124, 18 h; summary of the method: as §2
Enterobacter cloacae [39] = test: Antimicrobial activity against Enterobacter cloacae Ec07769 after 18 hrs by rapid INT colorimetric assay; settings: Ec07769, 18 h; summary of the method: as §1
Escherichia coli [40] = test: Antimicrobial activity against Escherichia coli ATCC 8739 after 18 hrs by rapid INT colorimetric assay; settings: ATCC 8739, 18 h; summary of the method: as §2
Escherichia coli [41] = test: Antimicrobial activity against tetracycline-resistant Escherichia coli AG102 after 18 hrs by rapid INT colorimetric assay; settings: AG102, 18 h; summary of the method: as §2
Enterobacter cloacae [42] = test: Antimicrobial activity against Enterobacter cloacae Ec07769 after 18 hrs by rapid INT colorimetric assay in presence of efflux pump inhibitor phenylalanine arginine; settings: Ec07769, 18 h

Measured: MIC

CC1=C(c2c(C)cc(O)c3c2C(=O)C(c2c(O)c4c(C)cccc4oc2=O)=C(c2c(O)c4c(C)cccc4oc2=O)C3=O)C(=O)c2c(O)cccc2C1=O [DIOSPYRONE]
2 µg/mL: Escherichia coli [32] | Escherichia coli [34] | Enterobacter cloacae [36] | Klebsiella pneumoniae [37]
4 µg/mL: Escherichia coli [15] | Klebsiella pneumoniae [22] | Pseudomonas aeruginosa [26] | Escherichia coli [31]
0.24 µg/mL: Escherichia coli [27]
32 µg/mL: Escherichia coli [3] | Klebsiella pneumoniae [4] | Klebsiella aerogenes [9] | Enterobacter cloacae [20] | Klebsiella aerogenes [28] | Klebsiella pneumoniae [33]
0.12 µg/mL: Escherichia coli [17]
16 µg/mL: Klebsiella aerogenes [6] | Klebsiella aerogenes [8] | Klebsiella aerogenes [13] | Escherichia coli [29]
8 µg/mL: Klebsiella pneumoniae [1] | Klebsiella aerogenes [2] | Klebsiella aerogenes [16] | Enterobacter cloacae [42]
1 µg/mL: Escherichia coli [11] | Pseudomonas aeruginosa [19]
64 µg/mL: Escherichia coli [5] | Pseudomonas aeruginosa [10] | Klebsiella aerogenes [18] | Klebsiella pneumoniae [23] | Klebsiella aerogenes [30] | Pseudomonas aeruginosa [38] | Escherichia coli [41]
128 µg/mL: all other assays above

CCn1cc(C(=O)O)c(=O)c2cc(F)c(N3CCNCC3)cc21 [NORFLOXACIN]
1 µg/mL: Pseudomonas aeruginosa [26] | Escherichia coli [29] | Klebsiella pneumoniae [33] | Escherichia coli [41]
8 µg/mL: Klebsiella pneumoniae [1] | Klebsiella aerogenes [13] | Klebsiella aerogenes [28]
0.03 µg/mL: Escherichia coli [15] | Escherichia coli [32]
0.5 µg/mL: Klebsiella pneumoniae [37]
2 µg/mL: Klebsiella aerogenes [8] | Pseudomonas aeruginosa [10]
0.25 µg/mL: Klebsiella aerogenes [9] | Escherichia coli [27] | Escherichia coli [34] | Klebsiella aerogenes [35]
64 µg/mL: Klebsiella aerogenes [14] | Klebsiella aerogenes [30] | Pseudomonas aeruginosa [38]
16 µg/mL: Klebsiella pneumoniae [4] | Klebsiella pneumoniae [23]
4 µg/mL: Klebsiella pneumoniae [22] | Klebsiella aerogenes [24]
0.06 µg/mL: Escherichia coli [3]
0.007 µg/mL: Escherichia coli [17]
256 µg/mL: Klebsiella aerogenes [7] | Klebsiella aerogenes [25]
> 256 µg/mL: Enterobacter cloacae [39] | Enterobacter cloacae [42]
0.12 µg/mL: Escherichia coli [5] | Escherichia coli [11] | Escherichia coli [31] | Escherichia coli [40]
32 µg/mL: Klebsiella aerogenes [2] | Pseudomonas aeruginosa [19] | Enterobacter cloacae [20] | Enterobacter cloacae [36]
128 µg/mL: all other assays above
